E-sel inducer: E-selectin induction in HUVECs, primary screen, imaging, HUVEC, immunofluorescence imaging, single point; P16581; normalized: neutral wells 0, TNF-alpha wells 100; activation, % at 7.58 µM; 0.37% of 260,000 active;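 active = mean E-selectin-positive cell signal at least 10% of the positive control, reached in at least 60% of replicates, without over 20% cell loss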
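material = human umbilical vein endothelial cells (HUVEC), E-selectin induction | quantity = 3,000 cells/well | medium = EGM-2 growth medium on 0.1% gelatin-coated wells | technique = immunofluorescence imaging | read-out basis = % PE-positive cells | control set = TNF-alpha positive control, DMSO neutral control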
SIRT5 block: SIRT5 desuccinylase inhibitors, primary screen, biochemical, fluorescence imaging, single point, set 5; NAD-dependent protein deacylase sirtuin-5, mitochondrial (Homo sapiens), Q9NXA8; Purified SirT5, succinyl-peptide AMC, trypsin-coupled fluorescence; AID 652115, 2013; 1.1% of 330,000 active; inhibition, % at 15 µM; in the data active = inhibition above about 15%
Target sequence (Q9NXA8 whole entry, looked up): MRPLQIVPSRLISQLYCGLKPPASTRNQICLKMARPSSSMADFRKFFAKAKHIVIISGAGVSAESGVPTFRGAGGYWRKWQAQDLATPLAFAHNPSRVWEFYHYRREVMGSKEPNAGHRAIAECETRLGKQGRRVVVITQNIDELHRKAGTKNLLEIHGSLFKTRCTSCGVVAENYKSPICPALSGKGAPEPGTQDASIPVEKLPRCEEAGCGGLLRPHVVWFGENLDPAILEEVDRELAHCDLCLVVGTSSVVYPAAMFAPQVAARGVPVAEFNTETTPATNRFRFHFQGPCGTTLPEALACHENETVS
miR-122 sensor: miR-122 Renilla sensor signal increase in Huh7, primary screen, miR-122 inhibitor project, cell-based, single point, plate reader. Huh7 miR-122 Renilla luciferase sensor, 48 h; neutral wells = 0, positive control = 100. activation (reporter increase), % at 12.5 µM. 0.3% of 340,000 active. AID 602342, 2012;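 active = mean replicate activation score at least 90 and every replicate individually at or above 90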;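 also: higher luciferase means less miR-122 activity so hits act as miR-122 inhibitors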
S100A4 inh HTS: inhibitors of S100A4-myosin IIA peptide binding, primary screen, biochemical, fluorescence polarization, TAMRA-MyoIIA peptide. Protein S100-A4 (Homo sapiens), P26447. inhibition, % at 10.7 µM. 0.14% of 360,000 active. AID 652163, 2013;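 active = mean inhibition of at least 70% across replicates, with every replicate also reaching that level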
Target sequence (P26447 whole entry, looked up): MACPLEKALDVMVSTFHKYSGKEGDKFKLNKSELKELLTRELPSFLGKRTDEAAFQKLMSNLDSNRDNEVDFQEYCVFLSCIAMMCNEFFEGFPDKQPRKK
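Test system: S100A4 monomer protein. Medium: HEPES buffer with Ca2+, pH 7.2. Reagent: fluorescent myosin IIA peptide, 5 nM. Compound dosing: single-point compound testing. Timing: 5 min between mix addition and reading. Benchmarks: DMSO neutral and TFP positive wells.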
FGF22 binding: binders of human FGF22 protein, primary screen, FGF22 synaptogenesis inhibitor project, biophysical, thermal shift, single point; recombinant FGF22 thermal shift, SYPRO orange fluorescence; percent of sucrose octasulfate shift, DMSO zero; activity (Tm shift, normalised), % at 9.99 µM; 1.5% of 340,000 active;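 active = mean Tm shift, scaled 0 neutral to 100 positive control, at about 1.3% or above, every replicate too, limit read from the data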
Target sequence (Q9HCT0 whole entry, looked up): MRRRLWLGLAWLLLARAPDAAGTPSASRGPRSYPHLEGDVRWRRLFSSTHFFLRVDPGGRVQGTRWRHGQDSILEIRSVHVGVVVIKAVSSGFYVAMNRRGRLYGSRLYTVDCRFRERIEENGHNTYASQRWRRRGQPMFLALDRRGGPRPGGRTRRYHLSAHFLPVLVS
* = called active by the depositor; . = no result given; [ ] = another dose, or the depositor's remark. In the library only some 2.5% were active in any assay of this set; here they are far more common.

SMILES	E-sel inducer	SIRT5 block	miR-122 sensor	S100A4 inh HTS	FGF22 binding
Cc1ccc(CN2CCN(Cc3cnc(C)s3)CC2CCO)o1 (stereo not given)	.	2	.	15	44*
CCn1c(/C=C/c2ccc(O)cc2)nc2ccccc2c1=O	0	-3	-13	-3	0
Cc1c(Cl)c(C(F)(F)F)nn1CC(=O)NCc1ccco1	.	-5	.	-2	43*
O=C(NNC(=O)c1ccc([N+](=O)[O-])cc1)c1ccc(NS(=O)(=O)c2cccs2)cc1	0	3	-6	-3	0
O=C(C[C@H]1CC[C@@H](NC(=O)C2CC2)[C@@H](CO)O1)NCCCN1CCOCC1	0	-1	2[16.7 µM]	-15	0
CCOC(=O)C(=O)Nc1cccc(C(=O)OCC)c1	.	-6	.	-5	0
COc1ccccc1-c1ccc([C@@H]2[C@@H]3CN(S(=O)(=O)c4ccc(-c5ccccc5)cc4)C[C@H]2N3)cc1	-1	21*	.	16	.
C[C@H]1CN([C@@H](C)CO)C(=O)CCCn2nncc2CO[C@H]1CN(C)S(=O)(=O)c1cccc(F)c1	1	0	0	21	0
CC(=O)C1CCC2C3CCC4CC(OC(=O)CCC(=O)O)CCC4(C)C3C(=O)CC12C (stereo not given)	0	.	0	-5	44*
COc1ccc(/C=C(\C#N)c2nc3ccccc3[nH]2)cc1O	.	-1	.	1	0
C[C@H](O)C#Cc1cnc2c(c1)C(=O)N([C@@H](C)CO)C[C@@H](C)[C@H](CN(C)Cc1ccccn1)O2	0	2	3[16.7 µM]	-1	0
CC=Cc1ccc2n(c1=O)C[C@@H]1[C@@H](CO)[C@H](C(=O)NCC3CC3)N(CC3CCOCC3)[C@H]21 (mixture of isomers)	0	-7	2[16.7 µM]	4	0
COc1ccc(-c2cc(C(=O)N(C)Cc3cccc(OC)c3OC)c3ccccc3n2)cc1OC	16	-4	26	-4	0
Cc1ccc(/C=C/S(=O)(=O)NCC(=O)O)cc1	.	0	.	5	43*
CCCC(C)C(=O)Nc1ccc(Cl)cc1Cl (stereo not given)	.	.	-5	.	.
COCC(=O)Nc1ccc2c(c1)[C@@H]1C[C@@H](CC(=O)N3CCOCC3)O[C@@H](CO)[C@@H]1O2	0	-3	0[16.7 µM]	86*	0
C[C@H]1CN([C@@H](C)CO)S(=O)(=O)c2ccc(/C=C/c3ccccc3)cc2O[C@@H]1CN(C)C(=O)c1ccc2c(c1)OCO2	0	2	-1[16.7 µM]	0	1.9*
O=C1NC[C@H](CCCCN2C[C@H](Cc3ccccc3)N(Cc3ccccc3)C(=O)C2=O)N(CC2CCCCC2)C1=O	0	.	.	1	1
Cc1oc(-c2cc(F)ccc2F)nc1CN1CCN(C)C(=O)[C@@H]1C	0	2	.	-3	43*
CC(=O)Nc1ccc(C(=O)CCl)cc1	.	.	-6	94*	0
COc1cc(NC(=O)COC(=O)CO/N=C(\C)c2ccc3c(c2)OCO3)cc(OC)c1OC	180*	-1	.	-5	0
COc1ccc(CCCc2n[nH]c(=S)o2)cc1C	1	-3	-2	-4	43*
COc1ccc(/C=C2/N=C(SCC(=O)Nc3cc(C)on3)N(c3ccccc3)C2=O)cc1	.	.	-9	12	0
CCC(=O)N1CC(=O)N2[C@H](CO)[C@@H](c3ccc(-c4cccnc4)cc3)[C@H]2C1	0	-3	.	-14	.
O=C(C[C@H]1CC[C@@H](NS(=O)(=O)c2ccc(F)cc2)[C@@H](CO)O1)N1CCC(Cc2ccccc2)CC1	0	-1	.	-15	0
SMILES	E-sel inducer	SIRT5 block	miR-122 sensor	S100A4 inh HTS	FGF22 binding
C[C@H]1CCCCO[C@H](CN(C)S(=O)(=O)c2ccccc2)[C@@H](C)CN([C@@H](C)CO)C(=O)c2cc(NC(=O)CCCN(C)C)ccc2O1	0	4	12[16.7 µM]	-34	0
CCC(CC)CN1CCC(CN2C(=S)NC[C@@H]2[C@@H](C)CC)CC1	0	19*	0	-6	0
Cc1ccc(S(=O)(=O)Nc2cccc3c2O[C@H](CN(C)Cc2ccc(-c4ccccc4)cc2)[C@@H](C)CN([C@@H](C)CO)C3=O)cc1	0	4	-6[16.7 µM]	-2	0
C[C@]12c3[nH]c4ccc(Cl)cc4c3CCN1C(=O)[C@@H](CC(=O)NCc1cccc(C(F)(F)F)c1)C[C@@H]2C(=O)N1CCOCC1	-1	40*	-15	-7	0
COCCNC(=O)[C@@]1(C)C=C[C@@H](Cc2ccccc2)N1C(=O)c1ccccc1	0	0	-5	-1	0
COc1ccc(CN(C)C[C@H]2Oc3c(NC(=O)NC(C)C)cccc3C(=O)N([C@H](C)CO)C[C@H]2C)cc1	-2	8	30[16.7 µM]	107*	-1
O=C(CN(Cc1ccccc1Cl)S(=O)(=O)c1ccc(Cl)cc1)N/N=C/c1ccc(C(=O)O)cc1	.	4	1	-13	1.5*
C[C@H](CO)N1C[C@H](C)[C@@H](CN(C)Cc2ccc3c(c2)OCO3)Oc2ccc(NS(=O)(=O)c3ccc(Cl)cc3)cc2CC1=O	0	18*	-11[16.7 µM]	13	0
COc1ccc(OC(=O)Cc2cccc3ccccc23)cc1	0	15*	-1	14	0
C[C@@H]1CCCCO[C@H](CN(C)C(=O)c2ccncc2)[C@@H](C)CN([C@H](C)CO)C(=O)c2cc(NC(=O)NC3CCCCC3)ccc2O1	0	.	1[16.7 µM]	.	0
C[C@@H]1CN([C@@H](C)CO)C(=O)c2cc(NS(C)(=O)=O)ccc2O[C@@H](C)CCCCO[C@@H]1CN(C)C	0	25*	-7[16.7 µM]	6	0
C[C@@H]1CN([C@@H](C)CO)C(=O)Cc2cc(NS(=O)(=O)c3ccc(Cl)cc3)ccc2O[C@H]1CN(C)S(=O)(=O)c1ccc(F)cc1	0	3	1[16.7 µM]	-6	0
COC(=O)Nc1ccc(S(=O)(=O)Nc2ccc(C(=O)O)cc2)cc1	.	-5	3	-4	43*
C[C@H]1CCCCO[C@H](CN(C)S(=O)(=O)c2ccc(Cl)cc2)[C@@H](C)CN([C@@H](C)CO)C(=O)c2cc(NC(=O)C3CCCCC3)ccc2O1	0	6	-2[16.7 µM]	-11	.
COc1ccc(S(=O)(=O)N(C)C[C@@H]2OCCCC[C@H](C)Oc3ccc(NS(=O)(=O)c4ccccc4)cc3C(=O)N([C@H](C)CO)C[C@@H]2C)cc1	.	8	-4[16.7 µM]	2	0
CCCNC(=O)[C@H]1[C@H](CO)[C@H]2Cn3c(cccc3=O)[C@H]2N1Cc1cccc(F)c1	0	1	.	3	.
CCCNC(=O)N1C[C@H](C)[C@@H](OC)CN(C)C(=O)c2ccc(NC(C)=O)cc2OC[C@@H]1C	.	-4	.	3	.
COc1ccc(CN(C)C[C@H]2Oc3ccc(NS(=O)(=O)c4ccc(Cl)cc4)cc3CC(=O)N([C@@H](C)CO)C[C@@H]2C)cc1	0	27*	-5[16.7 µM]	-13	0
CCN(CC)c1ccc(/C=N/N2CCN(Cc3ccc(C)cc3)CC2)c(O)c1	.	20*	.	4	0
CC(=O)c1ccc(OC(=O)Cc2cccc3ccccc23)cc1	1	26*	-3	17	0
COCCNC(=O)/C(C#N)=C/c1ccc2c(c1)OCO2	0	-5	-8	1	44*
C[C@@H]1CN([C@H](C)CO)C(=O)c2cc(C#C[C@@H](C)O)cnc2O[C@H]1CN(C)C(=O)Cc1ccncc1	0	1	21[16.7 µM]	-5	0

High-throughput results (PubChem BioAssay)
